Consider ten molecules from ChEMBL document CHEMBL4052644, “Synthesis of novel benzylidene analogues of betulinic acid as potent cytotoxic agents” (Eur J Med Chem, 2017).

The subject of assay [1] is A549. In words: Growth inhibition of human A549 cells at 10 uM after 48 hrs by SRB assay relative to control. The class given is functional. The conditions noted are these: A549, 48 h, read-out: GI. In short, it runs like this: (§1)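 Primary SRB screen of every compound at a single concentration of 10 µM. Growth inhibition is expressed relative to control.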
For assay [2], the system named is PC-3. The assay is described as follows: Growth inhibition of human PC3 cells at 10 uM after 48 hrs by SRB assay relative to control. The conditions noted are these: PC-3, 48 h, read-out: GI. The class given is functional. In short, it runs like this:
as §1

The test system of assay [3] is HCT-116. The assay is described as follows: Growth inhibition of human HCT116 cells at 10 uM after 48 hrs by SRB assay relative to control. It is filed as functional. Particulars: HCT-116, 48 h, read-out: GI. In short, it runs like this: as §1
Assay [4] has as its system MCF7. The assay is described as follows: Growth inhibition of human MCF7 cells at 10 uM after 48 hrs by SRB assay relative to control. The conditions noted are these: MCF7, 48 h, read-out: GI. The class given is functional. In short, it runs like this:
as §1

For assay [5], the system named is MIA PaCa-2. The assay is described as follows: Growth inhibition of human MIAPaCa2 at 10 uM after 48 hrs by SRB assay relative to control. It is filed as functional. The conditions noted are these: MIA PaCa-2, 48 h, read-out: GI. In short, it runs like this:
as §1

Assay [6] deals with A549. The assay is described as follows: Cytotoxicity against human A549 cells assessed as reduction in cell viability after 48 hrs by SRB assay. The class given is functional, cell-based. The conditions noted are these: A549, 48 h. In short, it runs like this:
(§2)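 SRB assay. Compounds active at 10 µM in the primary screen were retested at 1, 2.5 and 5 µM, and IC50 was calculated from these concentrations. The normal breast epithelial line fR2 was tested alongside the cancer lines.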

Assay [7] has as its system PC-3. In words: Cytotoxicity against human PC3 cells assessed as reduction in cell viability after 48 hrs by SRB assay. The class given is functional, cell-based. Particulars: PC-3, 48 h. In short, it runs like this: as §2
Assay [8] has as its system HCT-116. The assay is described as follows: Cytotoxicity against human HCT116 cells assessed as reduction in cell viability after 48 hrs by SRB assay. The class given is functional, cell-based. The conditions noted are these: HCT-116, 48 h. In short, it runs like this: as §2
In assay [9] the test system is MCF7. In words: Cytotoxicity against human MCF7 cells assessed as reduction in cell viability after 48 hrs by SRB assay. The class given is functional, cell-based. Particulars: MCF7, 48 h. In a few lines: as §2
Assay [10] concerns MIA PaCa-2. In words: Cytotoxicity against human MIAPaCa2 cells assessed as reduction in cell viability after 48 hrs by SRB assay. The class given is functional, cell-based. Particulars: MIA PaCa-2, 48 h. In a few lines: as §2
A short description of assay [11]: Cytotoxicity against human FR2 cells assessed as reduction in cell viability after 48 hrs by SRB assay. The class given is cell-based. The conditions noted are these: FR2, 48 h. In a few lines:
as §2

The nature of assay [12]: Selectivity index, ratio of IC50 for human FR2 cells to IC50 for human A549 cells. The class given is functional. In a few lines: (§3)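 Selectivity index is the IC50 in normal breast epithelial fR2 cells divided by the IC50 in each cancer line. All IC50 values come from the SRB assay.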
Assay [13] can be described thus: Selectivity index, ratio of IC50 for human FR2 cells to IC50 for human HCT116 cells. It is filed as functional. In a few lines: as §3
Assay [14] can be described thus: Selectivity index, ratio of IC50 for human FR2 cells to IC50 for human MCF7 cells. It is filed as functional. In a few lines: as §3

For the molecule `C=C(C)[C@@H]1CC[C@]2(C(=O)O)CC[C@]3(C)[C@H](CC[C@@H]4[C@@]5(C)C/C(=C\c6cccnc6)[C@H](O)C(C)(C)[C@@H]5CC[C@]43C)[C@@H]12`, the inhibition of growth at 10 µM in assay [1] worked out at 71%; in [2], 26%; in [3], 65%; in assay [4] it was 72%; in assay [5], 63%. Also, the IC50 in assay [6] is 3.4 µM; in assay [7], over 10 µM; in [8] it was 5.04 µM; in assay [9], 3.9 µM; in assay [10], 5.8 µM; in assay [11], 12.4 µM. In addition, the “Ratio IC50” value in assay [12] is given as 3.65; in assay [13], 2.46; in [14], 3.18.
As for `C=C(C)[C@@H]1CC[C@]2(C(=O)O)CC[C@]3(C)[C@H](CC[C@@H]4[C@@]5(C)C/C(=C\c6cc(Br)ccc6OC)[C@H](O)C(C)(C)[C@@H]5CC[C@]43C)[C@@H]12`, the inhibition of growth at 10 µM in assay [1] was found to be 65%; in assay [2], 7%; in assay [3], 54%; in assay [4], 67%; in assay [5] it was 16%. Also, the concentration for half-maximal inhibition (IC50) in [6] was 2.8 µM; in [7], over 10 µM; in assay [8], 5.44 µM; in assay [9], 5.2 µM; in [10], over 10 µM; in [11], 10.5 µM. Also, the “Ratio IC50” value in assay [12] is on record as 3.76; in assay [13], 1.93; in assay [14] it was 2.025.
In the case of `C=C(C)[C@@H]1CC[C@]2(C(=O)O)CC[C@]3(C)[C@H](CC[C@@H]4[C@@]5(C)CCC(=O)C(C)(C)[C@@H]5CC[C@]43C)[C@@H]12` [BETUNOLIC ACID], the inhibition of growth at 10 µM in [1] turned out to be 62%; in assay [2], 43%; in assay [3] it was 49%; in [4], 43%; in [5], 36%. The 50% inhibitory concentration (IC50) is 5.7 µM in assay [6]; over 10 µM in assay [7]; over 10 µM in [8]; over 10 µM in [9]; over 10 µM in assay [10]; 16.2 µM in [11]. Further, the “Ratio IC50” value in [12] is on record as 2.838.
Regarding `C=C(C)[C@@H]1CC[C@]2(C(=O)O)CC[C@]3(C)[C@H](CC[C@@H]4[C@@]5(C)C/C(=C\c6ccc(Br)o6)[C@H](O)C(C)(C)[C@@H]5CC[C@]43C)[C@@H]12`, the inhibition of growth at 10 µM in [1] came out at 0%; in assay [2], 8%; in assay [3], 25%; in [4], 22%; in [5] it was 34%.
For `C=C(C)[C@@H]1CC[C@]2(C(=O)O)CC[C@]3(C)[C@H](CC[C@@H]4[C@@]5(C)C/C(=C\c6ccsc6)[C@H](O)C(C)(C)[C@@H]5CC[C@]43C)[C@@H]12`, the inhibition of growth at 10 µM in assay [1] was 72%; in assay [2], 35%; in assay [3] it was 62%; in [4], 79%; in [5] it was 70%. The concentration for half-maximal inhibition (IC50) is over 10 µM in [6]; over 10 µM in assay [7]; over 10 µM in assay [8]; 1.71 µM in assay [9]; over 10 µM in [10]; 11.1 µM in [11]. Further, the “Ratio IC50” value in [14] worked out at 6.461.
With `C=C(C)[C@@H]1CC[C@]2(C(=O)O)CC[C@]3(C)[C@H](CC[C@@H]4[C@@]5(C)C/C(=C/C=C/c6ccccc6)[C@H](O)C(C)(C)[C@@H]5CC[C@]43C)[C@@H]12`, the inhibition of growth at 10 µM stood at 26% in assay [1]; 30% in assay [2]; 40% in assay [3]; 49% in [4]; 49% in assay [5].
As for `C=C(C)[C@@H]1CC[C@]2(C(=O)O)CC[C@]3(C)[C@H](CC[C@@H]4[C@@]5(C)C/C(=C\c6ccc(F)c(Br)c6)[C@H](O)C(C)(C)[C@@H]5CC[C@]43C)[C@@H]12`, the inhibition of growth at 10 µM was 65% in assay [1]; 31% in [2]; 57% in assay [3]; 72% in assay [4]; 40% in assay [5]. Besides, the IC50 in assay [6] was 4.9 µM; in assay [7] it was over 10 µM; in assay [8], 8.4 µM; in [9] it was 6.4 µM; in assay [10], over 10 µM; in assay [11], 25.7 µM. In addition, the “Ratio IC50” value in assay [12] is 5.253; in assay [13] it was 3.064; in [14], 4.021.
Turning to `C=C(C)[C@@H]1CC[C@]2(C(=O)O)CC[C@]3(C)[C@H](CC[C@@H]4[C@@]5(C)CC[C@H](O)C(C)(C)[C@@H]5CC[C@]43C)[C@@H]12` [BETULINIC ACID], the inhibition of growth at 10 µM in assay [1] was found to be 40%; in assay [2], 49%; in assay [3] it was 42%; in assay [4] it was 28%; in assay [5], 26%. The IC50 in assay [6] is over 10 µM; in assay [7], over 10 µM; in assay [8] it was over 10 µM; in assay [9], over 10 µM; in assay [10], over 10 µM; in assay [11] it was 30.1 µM.
For `C=C(C)[C@@H]1CC[C@]2(C(=O)O)CC[C@]3(C)[C@H](CC[C@@H]4[C@@]5(C)C/C(=C\c6c(Cl)cccc6Cl)C(=O)C(C)(C)[C@@H]5CC[C@]43C)[C@@H]12`, the inhibition of growth at 10 µM in [1] turned out to be 62%; in [2], 25%; in assay [3], 33%; in assay [4], 54%; in [5] it was 15%. The IC50 in assay [6] is 7.7 µM; in assay [7], over 10 µM; in [8], over 10 µM; in assay [9], 9.07 µM; in [10], over 10 µM; in assay [11] it was 18.2 µM. The results for the “Ratio IC50” value in [12] and in assay [13] were 2.359 and under 2.003, respectively.
In the case of `C=C(C)[C@@H]1CC[C@]2(C(=O)O)CC[C@]3(C)[C@H](CC[C@@H]4[C@@]5(C)C/C(=C\c6c(Cl)cccc6Cl)[C@H](O)C(C)(C)[C@@H]5CC[C@]43C)[C@@H]12`, the inhibition of growth at 10 µM was 40% in assay [1]; 38% in [2]; 40% in assay [3]; 56% in assay [4]; 38% in assay [5]. Besides, the half-inhibitory concentration (IC50) in assay [6] was over 10 µM; in assay [7] it was over 10 µM; in assay [8], over 10 µM; in assay [9] it was over 10 µM; in [10], over 10 µM; in [11], 13.3 µM.
